Test results published in ChEMBL document CHEMBL1157652, “Chemical biology studies on norrisolide” (Bioorg Med Chem, 2010).
Active and inactive are the calls of the source. The rule behind the calls is not given here.

Experiments:
NRK [1] = experiment: Golgi-disturbing activity in golgi apparatus of rat NRK cells assessed as golgi vesiculation after 60 mins by Hoechst 3342 staining-based immunofluorescence microscopy; format: functional, cell-based
How it was run: (§1)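 NRK cells grown in alpha MEM with 10% FCS, 2 mM glutamine and 25 mM Hepes pH 7.4 on coated coverslips. Compound at 30 µM working concentration (DMSO vehicle control) for 60 min at 37 °C. Cells then immunostained for mannosidase II with Alexa 594 secondary and Hoechst for nuclei, and scored by fluorescence microscopy at 60×.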

NRK [2] = experiment: Golgi-disturbing activity in golgi apparatus of rat NRK cells assessed as golgi fragmentation measured after 60 mins following drug washout by Hoechst 3342 staining-based immunofluorescence microscopy; format: functional, cell-based
[3] = Drug localization in golgi apparatus of rat NRK cells after 10 mins by immunofluorescence microscopy; format: ADME, cell-based
How it was run: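 Live NRK cells incubated with fluorescent probe for 10 min and imaged for Golgi-like perinuclear staining. For colocalization, cells were mildly fixed (2% formaldehyde, 90 s), immunostained for mannosidase II, then given probe at 25 μM for 30 min before mounting. Coumarin read at excitation 370 nm, emission 460 nm.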

NRK [4] = experiment: Golgi-disturbing activity in golgi apparatus of rat NRK cells assessed as reversible golgi vesiculation after 60 mins by Hoechst 3342 staining-based immunofluorescence microscopy; format: functional, cell-based
How it was run: (§2)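 After 1 h compound exposure (30 µM, 37 °C), NRK cells were either fixed directly or washed four times with PBS and kept in fresh complete medium at 37 °C (90 min per methods) before mannosidase II/Hoechst immunofluorescence to judge recovery of Golgi structure.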

NRK [5] = experiment: Golgi-disturbing activity in golgi apparatus of rat NRK cells assessed as irreversible golgi fragmentation after 60 mins by Hoechst 3342 staining-based immunofluorescence microscopy; format: functional, cell-based; how it was run: as §2
NRK [6] = experiment: Golgi-disturbing activity in golgi apparatus of rat NRK cells assessed as golgi fragmentation after 60 mins by Hoechst 3342 staining-based immunofluorescence microscopy; format: functional; how it was run: as §1
NRK [7] = experiment: Golgi-disturbing activity in golgi apparatus of rat NRK cells assessed as complete golgi vesiculation without fusion with endoplasmic reticulum at 30 uM after 60 mins by Hoechst 3342 staining-based immunofluorescence microscopy; format: functional, cell-based; how it was run: as §1
NRK [8] = experiment: Golgi-disturbing activity in golgi apparatus of rat NRK cells assessed as golgi fragmentation after 60 mins by Hoechst 3342 staining-based immunofluorescence microscopy in presence of PKD inhibitor H89; format: functional, cell-based
How it was run: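 NRK cells were pretreated with H-89 (20 µM) for 30 min, then incubated with compound for 1 h at 37 °C. Golgi was read by mannosidase II immunofluorescence with Hoechst counterstain.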

NRK [9] = experiment: Golgi-disturbing activity in golgi apparatus of rat NRK cells assessed as reversible golgi fragmentation after 60 mins by Hoechst 3342 staining-based immunofluorescence microscopy; format: functional, cell-based; how it was run: as §2
NRK [10] = experiment: Golgi-disturbing activity in golgi apparatus of rat NRK cells assessed as transport of GFP-fused VSV G protein from fragmented golgi to plasma membrane after 60 mins by protein transport assay; format: functional, cell-based
How it was run: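 After transfection with tsO45 VSV-G-GFP, NRK cells were held at 40 °C for 20 h, then at 20 °C for 2 h with cycloheximide to hold VSV-G in the Golgi. Cells were then incubated with compound (30 µM working) or DMSO and shifted to 32 °C for 1 h. Arrival at the plasma membrane was imaged by fluorescence microscopy.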

NRK [11] = experiment: Golgi-disturbing activity in golgi apparatus of rat NRK cells assessed as enhancement of nocodazole-induced golgi fragmentation after 60 mins by Hoechst 3342 staining-based immunofluorescence microscopy; format: functional, cell-based
How it was run: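 NRK cells were pretreated with nocodazole (30 µM) for 60 min, then given compound for a further 60 min. Golgi was visualized by mannosidase II immunofluorescence with Hoechst nuclear stain.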

NRK [12] = experiment: Golgi-disturbing activity in golgi apparatus of rat NRK cells assessed as transport of GFP-fused VSV G protein from endoplasmic reticulum to golgi after 60 mins by protein transport assay; format: functional, cell-based
How it was run: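 NRK cells were transfected with tsO45 VSV-G-GFP using FuGene 6 and held at 40 °C for 20 h to arrest VSV-G in the ER. They were treated with compound (30 µM working) or DMSO for 1 h, then moved to 20 °C for 2 h with cycloheximide. VSV-G entry into the Golgi was judged by fluorescence microscopy against the Golgi marker.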

NRK [13] = experiment: Golgi-disturbing activity in golgi apparatus of rat NRK cells assessed as microtubule depolymerization-associated golgi fragmentation after 60 mins by Hoechst 3342 staining-based immunofluorescence microscopy
NRK [14] = experiment: Golgi-disturbing activity in golgi apparatus of rat NRK cells assessed as fusion of golgi membrane fusion with endoplasmic reticulum at 7 uM after 60 mins by Hoechst 3342 staining-based immunofluorescence microscopy; format: functional, cell-based
How it was run: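 Agent applied for 60 min at 37 °C, with a DMSO control. Golgi read by immunofluorescence: rabbit mannosidase II primary, Alexa Fluor 594 secondary, Hoechst DNA stain, 60× fluorescence microscopy.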

NRK [15] = experiment: Golgi-disturbing activity in golgi apparatus of rat NRK cells assessed as partial golgi vesiculation after 60 mins by Hoechst 3342 staining-based immunofluorescence microscopy; format: functional, cell-based; how it was run: as §1
NRK [16] = experiment: Golgi-disturbing activity in golgi apparatus of rat NRK cells assessed as microtubule depolymerization-associated golgi fragmentation at 30 uM after 60 mins by Hoechst 3342 staining-based immunofluorescence microscopy; format: functional, cell-based; how it was run: as §1

Structure (SMILES) | Activity (NRK [2]) | Activity (NRK [9]) | Activity (NRK [15]) | further results
CC1(C)CCC[C@]2(C)[C@@H](OC(=O)c3ccc(OCC4CC4)cc3OCC3CC3)CC[C@@H]12 | Active | – | – | Activity (NRK [1]): Active
CN(C)c1ccc2c(CC(=O)NCC#Cc3cc(C(=O)O[C@H]4CC[C@H]5C(C)(C)CCC[C@]45C)c(OCC4CC4)cc3OCC3CC3)cc(=O)oc2c1 | – | – | – | Activity (NRK [1]): Active; Drug uptake [3]: Active; Activity (NRK [4]): Active
C=C1CCC[C@H]2[C@](C)(CC3=C(O)C(=O)C=C(OC)C3=O)[C@@H](C)CC[C@]12C | – | – | – | Activity (NRK [5]): Active; Activity (NRK [6]): Active; Activity (NRK [7]): Active; Activity (NRK [8]): inactive
COc1ccc(C(=O)O[C@H]2CC[C@H]3C(C)(C)CCC[C@]23C)c(OC)c1 | – | Active | – | Activity (NRK [1]): Active
C=C([C@@H]1[C@@H](OC(C)=O)O[C@@H]2OC(=O)C[C@@H]21)[C@H]1CC[C@H]2C(C)(C)CCC[C@]12C | – | – | – | Activity (NRK [10]): Active; Activity (NRK [11]): Active; Activity (NRK [12]): inactive; Activity (NRK [13]): Active; Activity (NRK [8]): Active
C[C@H]1CCC/C=C/[C@@H]2C[C@H](O)C[C@H]2[C@H](O)/C=C/C(=O)O1 | – | – | – | Activity (NRK [14]): Active
C=C([C@H]1[C@H]2CC(=O)O[C@H]2O[C@@H]1CO)[C@H]1CC[C@H]2C(C)(C)CCC[C@]12C | – | Active | Active | –
C=C([C@H]1[C@H]2CC(=O)O[C@H]2O[C@@H]1C(C)=O)[C@H]1CC[C@H]2C(C)(C)CCC[C@]12C | – | Active | Active | –
COC(=O)Nc1nc2cc(C(=O)c3cccs3)ccc2[nH]1 | – | – | – | Activity (NRK [16]): Active
C=C([C@H]1[C@H]2CC(=O)O[C@H]2O[C@@H]1COC(=O)Cc1cc(=O)oc2cc(N(C)C)ccc12)[C@H]1CC[C@H]2C(C)(C)CCC[C@]12C | – | – | – | Drug uptake [3]: Active; Activity (NRK [6]): Active
C=C([C@@H]1[C@@H](OC(C)=O)O[C@@H]2OC(=O)C[C@@H]21)C(C)(C)C | inactive | inactive | inactive | –
CC(=O)[C@H]1O[C@@H]2OC(=O)C[C@@H]2[C@H]1OCc1ccccc1 | inactive | inactive | inactive | –
CC(=O)O[C@H]1O[C@@H]2OC(=O)C[C@@H]2[C@H]1OCc1ccccc1 | inactive | inactive | inactive | –
C=C([C@H]1[C@H]2CC(=O)O[C@H]2O[C@@H]1C(C)=O)C(C)(C)C | inactive | inactive | inactive | –
